Test: Inhibition of Vibrio cholerae alpha-carbonic anhydrase preincubated for 15 mins by stopped-flow CO2 hydration assay
Method in brief: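 Stopped-flow CO2 hydration assay, phenol red 0.2 mM read at 557 nm, 20 mM Hepes pH 7.4 with 20 mM NaBF4 for ionic strength. Initial rates followed 10–100 s, CO2 1.7–17 mM. Inhibitor (10 mM DMSO stock, buffer dilutions down to 0.01 nM) preincubated with enzyme 15 min at RT. Uncatalyzed rate subtracted; Ki by nonlinear least squares and Cheng–Prusoff, mean of ≥3 determinations.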
In the case of NS(=O)(=O)c1ccc(NC(=O)CSc2nc3ccc([N+](=O)[O-])cc3c(=S)n2Cc2ccccc2)cc1, the Ki is reported as > 10000 nM. With COc1ccc2nc(SCC(=O)Nc3ccc(S(N)(=O)=O)cc3)n(Cc3ccccc3)c(=O)c2c1 the Ki was > 10000 nM. In the case of Cc1ccc2nc(SCC(=O)Nc3ccc(S(N)(=O)=O)cc3)n(Cc3ccccc3)c(=O)c2c1, the Ki is reported as 2.7 nM. In the case of CC(=O)Nc1nnc(S(N)(=O)=O)s1 [ACETAZOLAMIDE], the Ki is reported as […]. Cc1cccc2c(=S)n(Cc3ccccc3)c(SCC(=O)Nc3ccc(S(N)(=O)=O)cc3)nc12 gave a Ki of 8.7 nM. For COc1cccc2c(=O)n(Cc3ccccc3)c(SCC(=O)Nc3ccc(S(N)(=O)=O)cc3)nc12, the Ki was > 10000 nM. For COc1cccc2c(=S)n(Cc3ccccc3)c(SCC(=O)Nc3ccc(S(N)(=O)=O)cc3)nc12, the Ki was 7.9 nM. For Cc1cccc2c(=O)n(Cc3ccccc3)c(SCC(=O)Nc3ccc(S(N)(=O)=O)cc3)nc12, the Ki was 8.5 nM. For Cc1cccc2nc(SCC(=O)Nc3ccc(S(N)(=O)=O)cc3)n(Cc3ccccc3)c(=S)c12, the Ki was 7.7 nM. C=CCn1c(SCC(=O)Nc2ccc(S(N)(=O)=O)cc2)nc2ccc(C)cc2c1=O gave a Ki of 6 nM. Cc1ccc2nc(SCC(=O)Nc3ccc(S(N)(=O)=O)cc3)n(Cc3ccccc3)c(=S)c2c1 gave a Ki of 5.5 nM. In the case of C=CCn1c(SCC(=O)Nc2ccc(S(N)(=O)=O)cc2)nc2ccc([N+](=O)[O-])cc2c1=O, the Ki is reported as 6.6 nM. In the case of NS(=O)(=O)c1ccc(NC(=O)CSc2nc3ccc([N+](=O)[O-])cc3c(=O)n2Cc2ccccc2)cc1, the Ki is reported as > 10000 nM.

Reference: ChEMBL document CHEMBL3352616, “Quinazoline-sulfonamides with potent inhibitory activity against the α-carbonic anhydrase from Vibrio cholerae” (Bioorg Med Chem, 2014)
